# Laboratory results: ChEMBL document CHEMBL4270630
# Legend:
# [1] = test system: Influenza A virus; assay: Antiviral activity against Influenza A virus A/PR/8/34(H1N1) infected in MDCK cells assessed as reduction in virus-induced cytopathic effect after 3 days by microscopic method; assay type: functional, organism-based, A/Puerto Rico/8/1934(H1N1); conditions: Influenza A virus, A/Puerto Rico/8/1934(H1N1), MDCK, 72 h
# Outline: (§1)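 Semi-confluent MDCK cells were infected at an MOI of 0.0004 PFU/cell in Ultra-MDCK infection medium with 2 μg/mL TPCK-trypsin, together with compounds. After 3 days at 35 °C, CPE was scored by microscopy and confirmed by MTS formazan viability. EC50 is the concentration giving 50% inhibition of virus-induced CPE. Values are means of two to five independent tests.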
# [2] = test system: Influenza A virus; assay: Antiviral activity against Influenza A virus A/PR/8/34(H1N1) infected in MDCK cells after 3 days by MTS assay; assay type: functional, organism-based, A/Puerto Rico/8/1934(H1N1); conditions: Influenza A virus, A/Puerto Rico/8/1934(H1N1), MDCK, 72 h; outline: as §1
# [3] = test system: Influenza A virus; assay: Antiviral activity against Influenza A virus A/Virginia/ATCC3/2009(H1N1pdm) infected in MDCK cells assessed as reduction in virus-induced cytopathic effect after 3 days by microscopic method; assay type: functional, organism-based, Influenza A virus (A/Virginia/03/2009(H1N1)); conditions: 72 h; outline: as §1
# [4] = test system: Influenza A virus; assay: Antiviral activity against Influenza A virus A/Virginia/ATCC3/2009(H1N1pdm) infected in MDCK cells after 3 days by MTS assay; assay type: functional, organism-based, Influenza A virus (A/Virginia/03/2009(H1N1)); conditions: 72 h; outline: as §1
# [5] = test system: H3N2 subtype; assay: Antiviral activity against Influenza A virus A/HK/7/87(H3N2) infected in MDCK cells assessed as reduction in virus-induced cytopathic effect after 3 days by microscopic method; assay type: functional, organism-based; conditions: A/Hong Kong/7/1987(H3N2), 72 h; outline: as §1
# [6] = test system: H3N2 subtype; assay: Antiviral activity against Influenza A virus A/HK/7/87(H3N2) infected in MDCK cells after 3 days by MTS assay; assay type: functional, organism-based; conditions: A/Hong Kong/7/1987(H3N2), 72 h; outline: as §1
# [7] = test system: Influenza B virus; assay: Antiviral activity against Influenza B virus B/Ned/537/05 infected in MDCK cells assessed as reduction in virus-induced cytopathic effect after 3 days by microscopic method; assay type: functional, organism-based; conditions: B/Ned/537/05, MDCK, 72 h
# Outline: (§2)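 Semi-confluent MDCK cells were infected at an MOI of 0.0004 PFU/cell in Ultra-MDCK infection medium with 2 μg/mL TPCK-trypsin, together with compounds. After 3 days at 35 °C, CPE was scored by microscopy and confirmed by MTS formazan viability. Values are means of two to five independent tests.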
# [8] = test system: Influenza B virus; assay: Antiviral activity against Influenza B virus B/Ned/537/05 infected in MDCK cells after 3 days by MTS assay; assay type: functional, organism-based; conditions: B/Ned/537/05, MDCK, 72 h; outline: as §2
# [9] = test system: MDCK; assay: Cytotoxicity against MDCK cells assessed as reduction in cell viability after 3 days by MTS assay; assay type: cell-based, Canis lupus familiaris; conditions: dog, mdck, 72 h
# [10] = Cytotoxicity against MDCK cells assessed as alteration in cell morphology after 3 days by microscopic method; assay type: cell-based, Canis lupus familiaris; conditions: dog
# Outline: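 Mock-infected MDCK cells were treated with compounds in parallel with the antiviral assay, 3 days at 35 °C. MCC is the concentration causing minimal change in cell morphology by microscopy. CC50 is the 50% cytotoxic concentration by MTS formazan viability assay.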
# [11] = test system: Influenza A virus; assay: Antiviral activity against Influenza A virus A/PR/8/34(H1N1) GFP-fused pseudotyped lentiviral particle expressing H1-HA/N1-NA infected in MDCK cells assessed as inhibition of pseudoparticle entry at 10 uM after 3 days by flow cytometry relative to control; assay type: functional; conditions: A/Puerto Rico/8/1934(H1N1), 72 h
# Outline: (§3)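 MDCK cells were seeded at 7500/well and one day later were exposed to compounds plus GFP lentiviral pseudoparticles bearing A/PR/8/34 H1-HA and N1-NA, with HA0 activated by trypsin. After 3 days the cells were trypsinized, fixed in paraformaldehyde and analysed for GFP by flow cytometry. Entry inhibition was taken as the reduction in GFP signal. Data are the mean ± SEM of four independent experiments.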
# [12] = test system: Influenza A virus; assay: Antiviral activity against Influenza A virus A/PR/8/34(H1N1) GFP-fused pseudotyped lentiviral particle expressing H1-HA/N1-NA infected in MDCK cells assessed as inhibition of pseudoparticle entry at 2 uM after 3 days by flow cytometry relative to control; assay type: functional; conditions: A/Puerto Rico/8/1934(H1N1), 72 h; outline: as §3
smiles,measurement,setting,value
CCCCCCCCCCOCc1cn(CCOCCOCCOCCOCc2cn([C@H]3C(=O)N[C@@H]4Cc5ccc(c(Cl)c5)Oc5cc6cc(c5O)Oc5ccc(cc5Cl)[C@@H](O[C@@H]5O[C@H](CO)[C@@H](O)[C@H](O)[C@H]5NC(C)=O)[C@H]5NC(=O)[C@H](NC(O)[C@@H]6NC(=O)[C@@H](NC4=O)c4cc(O)cc(c4)Oc4cc3ccc4O)c3ccc(O)c(c3)-c3c(O)cc(O)cc3[C@H](C(=O)O)NC5=O)nn2)nn1 (some centres not stated),EC50,[1],1600 nM
same,EC50,[2],1500 nM
same,EC50,[3],1800 nM
same,EC50,[4],1800 nM
same,EC50,[5],1600 nM
same,EC50,[6],1300 nM
same,EC50,[7],> 100000 nM
same,EC50,[8],< 800 nM
same,CC50,[9],≥ 82000 nM
same,MCC at 72 h,[10],≥ 20 µM
same,inhibition at 10 µM,[11],92%
same,inhibition at 2 µM,[12],56%
